Assay results collected from several papers.
Compare with care: the assays were run in different laboratories.
Target: Ribosomal protein S6 kinase beta-1 (RPS6KB1, Homo sapiens, UniProt P23443)
Observed: enzyme activity
Mode: inhibitor

`Cc1ccc(Nc2nccc(N(C)c3ccc4c(C)n(C)nc4c3)n2)cc1S(N)(=O)=O` gave a remaining activity of 96% (0.5 µM).
For `CCN(CC)CCNC(=O)c1c(C)[nH]c(/C=C2\C(=O)Nc3ccc(F)cc32)c1C`, the remaining activity was 79% (0.1 µM).
`CC(C)(C)c1nc2c(s1)c1nc(N)ncc1c1ccc(NS(=O)(=O)c3c(F)cccc3F)c(F)c12` gave a remaining activity of 87% (radiometric; 1 µM).
With `Cc1[nH]c(/C=C2\C(=O)Nc3ccc(F)cc32)c(C)c1C(=O)N[C@H]1CCN(C(=O)N(C)C)C1` the remaining activity was 84% (0.1 µM).
The remaining activity of `Nc1nc(NC2CCCCC2)sc1C(=O)c1ccccc1` is reported as 78% (10 µM).
`COc1cc(Nc2cnc(C#N)c(O[C@H](C)CN(C)C)n2)ncc1-c1cnn(C)c1` has a remaining activity of 55% (radiometric; 1 µM).
For `CCN(CC)c1ccc(C2=NNC(=O)CC2C)cc1[N+](=O)[O-]` (stereo not drawn), the remaining activity was 109% (10 µM).
The remaining activity of `CC(C)(O)[C@H]1CC[C@H](Nc2ccc3ncc(-c4cccc(C(F)(F)F)c4)n3n2)CC1` is reported as 96.8% (1 µM).
`O=C(Nc1cnn(-c2csc(C(=O)NC3COC3)c2)c1)Nc1ccccc1Cl` has a remaining activity of 92.1% (5 µM).
`Cc1ccc(C(=O)Nc2ccc(CN3CCN(C)CC3)c(C(F)(F)F)c2)cc1C#Cc1cnc2cccnn12` has a remaining activity of 68% (23.5 nM).
`Oc1cccc(-c2nc(N3CCOCC3)c3oc4ncccc4c3n2)c1` has a remaining activity of 90% (10 µM).
`CCCOc1ccc(OC)c(F)c1C(=O)c1ccc(C(=O)N[C@@H]2CNC[C@H]2NC(=O)c2ccc3[nH]ncc3c2)cc1` has a remaining activity of 2% (10 µM).
